Measurements collected from several papers.
Compare with care: the assays were run in different laboratories.
Target: Dual specificity protein kinase CLK1 (CLK1, Homo sapiens, UniProt P49759)

SMILES | assay | conditions | endpoint | value
CC(C)(C)c1cc(C=C(C#N)C#N)cc(Br)c1O | enzyme activity, inhibitor | 0.5 µM | remaining activity | 112%
Cn1cncc1[C@@](O)(COc1ccc(C#N)cc1-c1ccc(OC(F)(F)F)cc1)c1ccc(C#N)cc1 | cell-free assay, competition with immobilised ligand | 1 µM | remaining binding | 100%
Nc1ncc(-c2nc(N3CCOCC3)nc(N3CCOCC3)n2)c(C(F)F)n1 | binding, competition with immobilised ligand | 10 µM | remaining binding | 58%
C#Cc1n[nH]c2c(-c3cn([C@@H](C)c4ccccn4)c(=O)[nH]c3=O)cc(F)cc12 | enzyme activity, inhibitor | 0.1 µM | inhibition | 4.1%
Cc1nn(C)cc1-c1nc2c(N3CCN(Cc4ccc(Cl)cc4)CC3)c(Cl)cnc2[nH]1 | binding, competition with immobilised ligand | 1 µM | remaining binding | 63%
O=c1[nH]c2ccccc2n1C1CCN(Cc2ccc(-c3[nH]c4cc5ncnc5cc4nc3-c3ccccc3)cc2)CC1 | cell-free assay | 0.5 µM | remaining signal | 109%
Cn1cc(-c2cc(F)cc(N3CCn4c(cc5c4CCCC5)C3=O)c2CO)cc(Nc2ccc(N3CCN(C4COC4)CC3)cn2)c1=O | enzyme activity, inhibitor | 0.1 µM | inhibition | 11%
COc1cc(Nc2ncc(F)c(Nc3ccc4c(n3)NC(=O)C(C)(C)O4)n2)cc(OC)c1OC | binding, competition with immobilised ligand | 10 µM | inhibition | 92%
COc1ncccc1-c1cnn2ccc(N3CCN(C(=O)OC(C)C)CC3)nc12 | binding, competition with immobilised ligand | 1 µM | remaining binding | 81%
